Activity calls are given as the source filed them. The calls are words filed in the database; no cut-off is given here.
What was measured:
HepG2 [1] = assay: Induction of glucose uptake in human HepG2 cells at 0.625 to 2.5 uM incubated for 24 hrs in low glucose medium relative to control; format: functional
Procedure, shortened: (§1)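 HepG2 cells in high-glucose DMEM with 10% FBS and antibiotics, seeded at 5000 cells/well for 24 h. They were washed with low-glucose DMEM and PBS, then treated for 24 h in low-glucose DMEM with 2% FBS at 0.625, 1.25 or 2.5 μM. Glucose left in the medium was measured with a glucose kit. Rosiglitazone was the positive control.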

HepG2 [2] = assay: Induction of glucose uptake in human HepG2 cells at 0.625 to 2.5 uM incubated for 24 hrs in low glucose medium; format: functional, cell-based; procedure, shortened: as §1
Alpha glucosidase = Alpha glucosidase (Homo sapiens, UniProt O43451+P10253+P14410+Q2M2H8); assay: Inhibition of alpha-glucosidase (unknown origin) using PNP glucoside as substrate preincubated for 30 mins followed by substrate addition further incubated for 1 min by spectrophotometry; format: protein assay
Procedure, shortened: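 Yeast α-glucosidase with p-nitrophenyl-α-D-glucopyranoside substrate in 50 mM phosphate buffer, pH 6.8, with 5% v/v DMSO. Inhibitor and enzyme were preincubated for 30 min at 37 °C, then the reaction ran for 1 min at 37 °C, read at 400 nm. IC50 came from five concentrations bracketing a preliminary estimate, each measured three times in parallel; mean ± SD.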

HepG2 (Homo sapiens) = assay: Cytotoxicity against human HepG2 cells assessed as effect on cell survival at 0.625 to 2.5 uM incubated for 44 hrs by MTT assay; conditions: HepG2, 44 h
L02 = assay: Cytotoxicity against human LO2 cells assessed as reduction in cell viability incubated for 44 hrs by MTT assay; format: cell-based; conditions: L02, 44 h
Procedure, shortened: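 LO2 human hepatocytes in DMEM with 10% FBS, penicillin and streptomycin at 37 °C, 5% CO2. Plated at 5000 cells/well for 24 h, then exposed to a range of concentrations for 44 h. MTT was added for 4 h, formazan dissolved in DMSO, and A490 read. Viability = A treated/A control × 100%. IC50 is the concentration giving 50% viability loss, as mean ± SD.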

[3] = test system: Alpha-glucosidase (Saccharomyces cerevisiae); assay: Noncompetitive inhibition of alpha-glucosidase (Saccharomyces cerevisiae) at 0 to 6 uM using PNP glycoside as substrate preincubated for 30 mins followed by substrate addition further incubated for 1 min by Lineweaver-Burk plot analysis
[4] = test system: Alpha-glucosidase (Saccharomyces cerevisiae); assay: Noncompetitive inhibition of alpha-glucosidase (Saccharomyces cerevisiae) at 0 to 3.5 uM using PNP glycoside as substrate preincubated for 30 mins followed by substrate addition further incubated for 1 min by Lineweaver-Burk plot analysis
HepG2 [5] = assay: Induction of glucose uptake in human HepG2 cells incubated for 24 hrs in low glucose medium; format: functional, cell-based; procedure, shortened: as §1
[6] = test system: Alpha-glucosidase (Saccharomyces cerevisiae); assay: Noncompetitive inhibition of alpha-glucosidase (Saccharomyces cerevisiae) at 0 to 9 uM using PNP glycoside as substrate preincubated for 30 mins followed by substrate addition further incubated for 1 min by Lineweaver-Burk plot analysis
[7] = test system: Alpha-glucosidase (Saccharomyces cerevisiae); assay: Noncompetitive inhibition of alpha-glucosidase (Saccharomyces cerevisiae) at 0 to 10 uM using PNP glycoside as substrate preincubated for 30 mins followed by substrate addition further incubated for 1 min by Lineweaver-Burk plot analysis
HepG2 [8] = assay: Induction of glucose uptake in human HepG2 cells at 0.625 uM incubated for 24 hrs in low glucose medium relative to control; format: functional; procedure, shortened: as §1
HepG2 [9] = assay: Induction of glucose uptake in human HepG2 cells at 2.5 uM incubated for 24 hrs in low glucose medium relative to control; format: functional; procedure, shortened: as §1
HepG2 [10] = assay: Induction of glucose uptake in human HepG2 cells at 1.25 uM incubated for 24 hrs in low glucose medium relative to control; format: functional; procedure, shortened: as §1
[11] = test system: Alpha-glucosidase (Saccharomyces cerevisiae); assay: Noncompetitive inhibition of alpha-glucosidase (Saccharomyces cerevisiae) at 0 to 4 uM using PNP glycoside as substrate preincubated for 30 mins followed by substrate addition further incubated for 1 min by Lineweaver-Burk plot analysis

| Molecule | Activity (HepG2 [2]) | IC50 (Alpha glucosidase) [µM] | Activity (HepG2 (Homo sapiens)) | IC50 (L02) [µM] | also measured |
| --- | --- | --- | --- | --- | --- |
| CN(CCOc1ccc(CC2SC(=O)NC2=O)cc1)c1ccccn1 (stereo unspecified) [ROSIGLITAZONE] | – | – | – | – | Activity (HepG2 [1]): 50% |
| 2-(4-(((7-bromo-1-hydroxy-9-oxo-9H-xanthen-3-yl)oxy)methyl)-1H-1,2,3-triazol-1-yl)-N-(2,4-dihydroxyphenyl)acetamide | Active | – | – | – | – |
| O=C(Cn1cc(COc2cc(O)c3c(=O)c4cc(O)ccc4oc3c2)nn1)Nc1ccc(O)c(O)c1 | inactive | 7.06 | Non-Toxic | > 100 | – |
| COc1ccc(NC(=O)Cn2cc(COc3cc(O)c4c(=O)c5cc(Br)ccc5oc4c3)nn2)cc1OC | – | 29.84 | – | > 100 | – |
| COc1ccc(NC(=O)Cn2cc(COc3cc(O)c4c(=O)c5cc(Br)ccc5oc4c3)nn2)c(OC)c1 | inactive | 3.07 | Non-Toxic | > 100 | inhibition [3]: Active |
| O=C(Cn1cc(COc2cc(O)c3c(=O)c4cc(Br)ccc4oc3c2)nn1)Nc1ccc(O)c(O)c1 | Active | 3.17 | Non-Toxic | > 100 | inhibition [3]: Active |
| COc1ccc2c(=O)c3c(O)cc(OCc4cn(CC(=O)Nc5ccc(OC)c(OC)c5)nn4)cc3oc2c1 | – | 15.9 | – | > 100 | – |
| COc1ccc(NC(=O)Cn2cc(COc3cc(O)c4c(=O)c5cc(OC)ccc5oc4c3)nn2)c(OC)c1 | inactive | 8.31 | Non-Toxic | 65.4 | – |
| COc1ccc(NC(=O)Cn2cc(COc3cc(OC(C)=O)c4c(=O)c5cc(Br)ccc5oc4c3)nn2)c(OC)c1 | inactive | 12.13 | Non-Toxic | 80.7 | – |
| COc1ccc2c(=O)c3c(OC(C)=O)cc(OCc4cn(CC(=O)Nc5ccc(OC)c(OC)c5)nn4)cc3oc2c1 | – | 98.63 | – | > 100 | – |
| COc1ccc(NC(=O)Cn2cc(COc3cc(O)c4c(=O)c5ccc(Br)cc5oc4c3)nn2)c(OC)c1 | Active | 2.78 | Non-Toxic | > 100 | inhibition [4]: Active |
| O=C(Cn1cc(COc2cc(O)c3c(=O)c4ccc(O)cc4oc3c2)nn1)Nc1ccc(O)c(O)c1 | – | 6.13 | Non-Toxic | > 100 | Activity (HepG2 [5]): Dose-dependent effect |
| COc1ccc2oc3cc(OCc4cn(CC(=O)Nc5ccc(OC)c(OC)c5)nn4)cc(OC(C)=O)c3c(=O)c2c1 | – | > 100 | – | 24.9 | – |
| COc1ccc2oc3cc(OCc4cn(CC(=O)Nc5ccc(OC)c(OC)c5)nn4)cc(O)c3c(=O)c2c1 | – | > 100 | – | > 100 | – |
| O=C(Cn1cc(COc2cc(O)c3c(=O)c4ccc(O)cc4oc3c2)nn1)Nc1ccc(O)cc1O | – | 17.61 | – | > 100 | – |
| COc1ccc(NC(=O)Cn2cc(COc3cc(OC(C)=O)c4c(=O)c5cc(Br)ccc5oc4c3)nn2)cc1OC | – | 32.33 | – | > 100 | – |
| COc1ccc(NC(=O)Cn2cc(COc3cc(OC(C)=O)c4c(=O)c5ccc(Br)cc5oc4c3)nn2)cc1OC | – | 26.11 | – | 25.9 | – |
| O=C(Cn1cc(COc2cc(O)c3c(=O)c4ccc(Br)cc4oc3c2)nn1)Nc1ccc(O)c(O)c1 | – | 5.23 | Non-Toxic | > 100 | inhibition [6]: Active; Activity (HepG2 [5]): Dose-dependent effect |
| O=C(Cn1cc(COc2cc(O)c3c(=O)c4ccc(Br)cc4oc3c2)nn1)Nc1ccc(O)cc1O | inactive | 5.87 | Non-Toxic | 74 | inhibition [7]: Active |
| O=c1c2ccccc2oc2cc(O)cc(O)c12 | inactive | – | Non-Toxic | – | – |
| COc1ccc(NC(=O)Cn2cc(COc3cc(OC(C)=O)c4c(=O)c5ccc(OC)cc5oc4c3)nn2)c(OC)c1 | – | 33.16 | – | > 100 | – |
| COc1ccc(NC(=O)Cn2cc(COc3cc(O)c4c(=O)c5ccc(Br)cc5oc4c3)nn2)cc1OC | – | 11.82 | – | > 100 | – |
| COc1ccc(NC(=O)Cn2cc(COc3cc(OC(C)=O)c4c(=O)c5ccc(Br)cc5oc4c3)nn2)c(OC)c1 | – | 12.78 | Non-Toxic | > 100 | Activity (HepG2 [8]): 61%; Activity (HepG2 [9]): 163%; Activity (HepG2 [10]): 90%; Activity (HepG2 [5]): Dose-dependent effect |
| O=C(Cn1cc(COc2cc(O)c3c(=O)c4cc(O)ccc4oc3c2)nn1)Nc1ccc(O)cc1O | – | 15.62 | – | > 100 | – |
| COc1ccc(NC(=O)Cn2cc(COc3cc(OC(C)=O)c4c(=O)c5cc(OC)ccc5oc4c3)nn2)c(OC)c1 | – | 42.6 | – | > 100 | – |
| COc1ccc(NC(=O)Cn2cc(COc3cc(O)c4c(=O)c5ccc(OC)cc5oc4c3)nn2)c(OC)c1 | – | 2.06 | Non-Toxic | 89.1 | inhibition [11]: Active; Activity (HepG2 [5]): Dose-dependent effect |
